Source: PMC4474499 (Science Advances, 2015)
Entries after “also recorded” stand apart in the source; their conditions may differ. Values belong to the molecule of their own block, whether it stands above or below them. Non-standard residues stand in square brackets, D forms with d. No end group written: not given here. Pam3Cys = Cys carrying the Pam3 acyl chains of Pam3CSK4

B1: human TLR1 protein, purified extracellular domain (receptor, UniProt Q15399 25-580, looked up)
chain: SEFLVDRSKNGLIHVPKDLSQKTTILNISQNYISELWTSDILSLSKLRILIISHNRIQYLDISVFKFNQELEYLDLSHNKLVKISCHPTVNLKHLDLSFNAFDALPICKEFGNMSQLKFLGLSTTHLEKSSVLPIAHLNISKVLLVLGETYGEKEDPEGLQDFNTESLHIVFPTNKEFHFILDVSVKTVANLELSNIKCVLEDNKCSYFLSILAKLQTNPKLSNLTLNNIETTWNSFIRILQLVWHTTVWYFSISNVKLQGQLDFRDFDYSGTSLKALSIHQVVSDVFGFPQSYIYEIFSNMNIKNFTVSGTRMVHMLCPSKISPFLHLDFSNNLLTDTVFENCGHLTELETLILQMNQLKELSKIAEMTTQMKSLQQLDISQNSVSYDEKKGDCSWTKSLLSLNMSSNILTDTIFRCLPPRIKVLDLHSNKIKSIPKQVVKLEALQELNVAFNSLTDLPGCGSFSSLSVLIIDHNSVSHPSADFFQSCQKMRSIKAGDNPFQCTCELGEFVKNIDQVSSEVLEGWPDSYKCDYPESYRGTLLKDFHMSELSCNIT

What was measured:
[1] = target: human TLR2 (Homo sapiens, UniProt O60603+Q15399); assay: SEAP reporter gene detection assay in HEK-Blue hTLR2 cells; assay type: cell-based
human TLR2, sequence (O60603 21-784): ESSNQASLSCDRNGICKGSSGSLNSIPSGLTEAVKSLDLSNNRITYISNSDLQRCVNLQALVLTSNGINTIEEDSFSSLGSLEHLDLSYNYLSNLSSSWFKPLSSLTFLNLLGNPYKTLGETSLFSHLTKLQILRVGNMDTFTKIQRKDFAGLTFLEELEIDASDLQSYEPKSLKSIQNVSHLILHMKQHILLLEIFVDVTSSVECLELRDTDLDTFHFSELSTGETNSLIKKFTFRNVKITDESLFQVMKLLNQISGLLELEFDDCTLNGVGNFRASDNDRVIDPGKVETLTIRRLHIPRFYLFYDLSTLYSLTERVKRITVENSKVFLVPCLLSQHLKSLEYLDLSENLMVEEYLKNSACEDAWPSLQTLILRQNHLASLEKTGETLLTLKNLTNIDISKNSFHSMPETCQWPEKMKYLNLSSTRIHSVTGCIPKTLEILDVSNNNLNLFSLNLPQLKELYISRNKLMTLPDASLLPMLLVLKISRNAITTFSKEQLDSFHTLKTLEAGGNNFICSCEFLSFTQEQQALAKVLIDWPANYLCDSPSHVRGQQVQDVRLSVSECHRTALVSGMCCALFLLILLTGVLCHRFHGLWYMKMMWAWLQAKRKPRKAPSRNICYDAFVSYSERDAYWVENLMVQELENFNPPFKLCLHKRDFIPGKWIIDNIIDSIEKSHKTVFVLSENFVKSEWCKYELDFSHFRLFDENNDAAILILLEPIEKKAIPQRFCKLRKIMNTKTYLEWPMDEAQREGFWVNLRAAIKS
human TLR2, sequence (Q15399 25-786): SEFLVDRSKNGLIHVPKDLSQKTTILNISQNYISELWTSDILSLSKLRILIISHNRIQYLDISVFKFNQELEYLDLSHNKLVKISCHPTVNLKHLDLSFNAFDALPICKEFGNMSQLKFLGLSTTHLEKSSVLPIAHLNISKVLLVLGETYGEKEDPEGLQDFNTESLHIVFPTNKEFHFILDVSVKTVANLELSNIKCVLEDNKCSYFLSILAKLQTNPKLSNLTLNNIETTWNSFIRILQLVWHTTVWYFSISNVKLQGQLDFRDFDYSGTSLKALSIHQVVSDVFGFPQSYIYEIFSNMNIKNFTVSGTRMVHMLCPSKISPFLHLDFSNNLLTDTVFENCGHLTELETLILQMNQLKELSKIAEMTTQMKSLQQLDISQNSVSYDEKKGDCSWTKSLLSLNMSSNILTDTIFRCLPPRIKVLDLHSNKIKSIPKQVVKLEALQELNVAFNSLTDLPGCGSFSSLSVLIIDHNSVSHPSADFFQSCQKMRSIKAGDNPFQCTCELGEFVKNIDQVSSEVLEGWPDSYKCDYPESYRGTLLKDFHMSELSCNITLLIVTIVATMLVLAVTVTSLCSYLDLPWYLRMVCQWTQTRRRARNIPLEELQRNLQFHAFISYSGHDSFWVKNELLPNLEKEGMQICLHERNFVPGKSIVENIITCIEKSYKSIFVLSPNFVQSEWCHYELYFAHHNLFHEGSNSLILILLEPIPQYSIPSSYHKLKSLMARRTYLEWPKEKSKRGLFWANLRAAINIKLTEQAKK
Outline: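 HEK-Blue hTLR2 cells (SEAP reporter), 4 × 10^4/well, grown 24 h. Then 24 h in Opti-MEM/0.5% FBS with compounds at 0–50 μM or 0–100 μM. Pam3CSK4 (0–66 nM) used as reference agonist. Supernatant heat-treated 30 min at 65°C, cooled, mixed with SEAP buffer and CSPD substrate; luminescence read after 20 min.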

[2] = target: TLR1/2 complex (Homo sapiens, UniProt O60603+Q15399); assay: Fluorescence anisotropy competition with Rho-Pam3; assay type: binding; details: up to 10 μM
TLR1/2 complex, sequence (O60603 21-588 limits assumed, one chain of several): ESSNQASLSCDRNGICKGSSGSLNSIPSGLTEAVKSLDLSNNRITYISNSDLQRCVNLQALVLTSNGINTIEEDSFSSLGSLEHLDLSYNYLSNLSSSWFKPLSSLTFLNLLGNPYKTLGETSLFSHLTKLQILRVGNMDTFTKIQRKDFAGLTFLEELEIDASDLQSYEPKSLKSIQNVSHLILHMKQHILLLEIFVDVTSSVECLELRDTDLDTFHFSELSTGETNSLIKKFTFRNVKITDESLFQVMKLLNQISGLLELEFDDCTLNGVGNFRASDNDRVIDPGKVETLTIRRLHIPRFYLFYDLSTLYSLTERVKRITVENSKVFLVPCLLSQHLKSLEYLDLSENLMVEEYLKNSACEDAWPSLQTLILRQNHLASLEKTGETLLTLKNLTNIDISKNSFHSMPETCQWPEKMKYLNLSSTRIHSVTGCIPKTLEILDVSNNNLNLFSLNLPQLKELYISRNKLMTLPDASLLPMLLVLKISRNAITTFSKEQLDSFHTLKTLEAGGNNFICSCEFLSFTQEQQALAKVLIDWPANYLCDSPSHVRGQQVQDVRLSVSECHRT
Outline: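 Equal amounts of TLR1 and TLR2 (4 μl each of 10 μM stocks) added to Rho-Pam3CSK4 in PBS pH 7.4 and held 30 min. Serial test-compound concentrations then incubated with the complex 30 min at RT. Fluorescence anisotropy read at 25°C (ex 549/em 566 nm). An analog served as negative control; IC50 derived from the titration.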

[3] = system: NF-κB; assay: U937 NF-κB–GFP reporter assay; assay type: cell-based, human; details: 20 μM (GA even up to 100 μM), U937 cells
[4] = system: Raw 264.7 cells; assay: In vitro NO activation assay for Raw 264.7 cells; assay type: cell-based, mouse; details: Raw 264.7 macrophage cells, 1 µM CU-T12-9
Outline: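 RAW 264.7 cells, 80,000/well, grown 24 h. Non-adherent cells removed; medium changed to unsupplemented RPMI 1640. Treated 24 h with test compound, or 66 nM (100 ng/ml) Pam3CSK4 as control. Supernatant reacted 15 min in the dark with 2,3-diaminonaphthalene in HCl, quenched with NaOH. Fluorescence read at ex 365/em 450 nm; nitrite calculated from a standard curve.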

[5] = system: NF-κB; assay: Triptolide inhibition of CU-T12-9–induced SEAP signaling in HEK-Blue hTLR2 cells; assay type: cell-based, human
[6] = system: Raw 264.7 cells; assay: Quantitative RT-PCR of mRNA levels in Raw 264.7 macrophage cells; assay type: cell-based, mouse
Outline: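 RAW 264.7 cells, 1 × 10^6/well, grown 24 h, then given fresh RPMI 1640. Exposed to test compound, or 33 nM (50 ng/ml) Pam3CSK4, for 0, 2, 8 or 24 h. Cells washed in cold PBS and frozen. Total RNA extracted (RNeasy) for qRT-PCR. Fold change calculated by ΔΔCt versus DMSO-treated cells, means ± SD.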

[7] = target: hTLR1 and hTLR2 (Homo sapiens, UniProt O60603+Q15399); assay: SEC-LS assay of TLR1/2 heterodimer formation; assay type: biochemical; details: CU-T12-9 0 to 40 μM or Pam3CSK4 260 nM (400 ng/ml)
hTLR1 and hTLR2, sequence (O60603 21-588 limits assumed, one chain of several): as above
Outline: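 Human TLR2 in PBS pH 7.4 preincubated 2 h at RT with test compound or Pam3CSK4. Equimolar hTLR1 then added (final about 10 μM each) for 2 h at 37°C. Both proteins were baculovirus/insect-cell products. Samples filtered (0.1 μm) and run on size-exclusion column in PBS at 1 ml/min. Detection by in-line multi-angle light scattering, refractive index and UV.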

[8] = target: the molecule itself; assay: SEC-MALS
[9] = target: human TLR2 protein, purified extracellular domain (human, UniProt O60603 21-588); assay: fluorescence polarisation
human TLR2 protein, purified extracellular domain, sequence (O60603 21-588): as the sequence (O60603 21-588 limits assumed, one chain of several) above

[10] = target: TLR1/TLR2 complex (equimolar mixture of purified hTLR1 and hTLR2) (human, UniProt Q15399 25-580; O60603 21-588); assay: fluorescence polarisation
TLR1/TLR2 complex (equimolar mixture of purified hTLR1 and hTLR2), sequence (O60603 21-588, chain 2 of 2, one chain of several): as the sequence (O60603 21-588 limits assumed, one chain of several) above

[11] = target: B1; assay: fluorescence polarisation

SEAP agonist activity (in words) ([1]; HEK-Blue hTLR2 cells, nitro group switched from R3 to R4): completely abolished activity
Molecule: CNc1ccc([N+](=O)[O-])cc1-n1cnc(-c2cccc([N+](=O)[O-])c2)c1 [Compound 10]

increase in potency relative to GA (factor) ([1]; replacement of –NO2 at R3): 10
Molecule: CNc1ccc([N+](=O)[O-])cc1-n1cnc(-c2ccc(C#N)cc2)c1 [Compound 11]

SEAP activity at 100 μM ([1]; 100 μM, HEK-Blue hTLR2 cells): inactive
Molecule: CNc1ccc([N+](=O)[O-])cc1-n1cnc(-c2ccc(C(=O)O)cc2)c1 [Compound 19]

decrease in potency compared with CU-T12-9 ([1]; –CF3 at R1): four times
Molecule: CNc1ccc(C(F)(F)F)cc1-n1cnc(-c2ccc(C(F)(F)F)cc2)c1 [Compound 20]

Molecule: CNc1ccc(C(=O)O)cc1-n1cnc(-c2ccc(C(F)(F)F)cc2)c1 [Compound T12-29]
inhibition of Rho-Pam3 binding to TLR1/TLR2 [2]: no competitive binding; also recorded: negligible inhibition

Molecule: CNc1ccc([N+](=O)[O-])cc1-n1cnc(-c2ccc([N+](=O)[O-])cc2)c1 [GA, N-methyl-4-nitro-2-(4-(4-nitrophenyl)-1H-imidazol-1-yl)aniline, reference compound]
NF-κB activation [3]: much lower NF-κB activation

Molecule: CCOC(=O)C1=CCCC[C@H]1S(=O)(=O)Nc1ccc(F)cc1Cl [TAK-242, reference compound]
inhibition of CU-T12-9 induced NO activation [4]: could not be influenced

Molecule: CC(C)[C@]12O[C@H]1[C@@H]1O[C@]13[C@]1(O[C@H]1C[C@H]1C4=C(CC[C@@]13C)C(=O)OC4)[C@@H]2O [Triptolide]
inhibition of CU-T12-9–induced SEAP signaling [5]: efficiently inhibit

TLR1/2 heterodimer formation [7]: promoted TLR1/2 heterodimerization
Molecule: Pam3CSK4 [reference compound]
time of highest TLR2 mRNA expression ([6]; 1 μM CU-T12-9 or 33 nM (50 ng/ml) Pam3CSK4, measured at 2, 8, 24 hours): 2 h
TNF mRNA expression ([6]; over time, maximal expression after 8 hours): increased
iNOS mRNA expression ([6]; over time, peaked at 24 hours): increased

Molecule: B1
stoichiometry N [8]: 2

Kd [9]: 125 ± 3.43 nM
Kd [10]: 35 ± 1.98 nM
Kd [11]: 41.6 ± 2.36 nM
Molecule: [Pam3Cys]SKKKK (also: rhodamine label, site not given here) [rhodamine-labeled Pam3CSK4]
